Experimental findings from ChEMBL document CHEMBL1154740, “Efficient microwave combinatorial synthesis of novel indolic arylpiperazine derivatives as serotoninergic ligands” (Eur J Med Chem, 2010) are described below.

The target of test [1] is 5-hydroxytryptamine receptor 2A (Rattus norvegicus, UniProt P14842). Kind of test: Displacement of [3H]ketanserin from 5HT2A in Sprague-Dawley rat brain cortex by liquid scintillation counting. Summed up:
(§1)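 Frontal cortex of male Sprague–Dawley rats (180–220 g), in 50 mM Tris-HCl, 0.5 mM EDTA, 10 mM MgCl2, pH 7.4, plus 0.1% ascorbate and pargyline. Triplicate 2.0 mL assays: 5-HT2A with 5 mg tissue and 0.4 nM [3H]ketanserin; 5-HT2C with 10 mg tissue and 1 nM [3H]mesulergine. 15 min at 37 °C, PEI-soaked filters. IC50 from six concentrations converted to Ki (Cheng–Prusoff).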
Background: Loss of bound radioactivity is the signal in a displacement assay; it reports binding, not function.

In test [2] the target is T1, 5-hydroxytryptamine receptor 2C (Rattus norvegicus, UniProt P08909).
T1 sequence (P08909 whole entry): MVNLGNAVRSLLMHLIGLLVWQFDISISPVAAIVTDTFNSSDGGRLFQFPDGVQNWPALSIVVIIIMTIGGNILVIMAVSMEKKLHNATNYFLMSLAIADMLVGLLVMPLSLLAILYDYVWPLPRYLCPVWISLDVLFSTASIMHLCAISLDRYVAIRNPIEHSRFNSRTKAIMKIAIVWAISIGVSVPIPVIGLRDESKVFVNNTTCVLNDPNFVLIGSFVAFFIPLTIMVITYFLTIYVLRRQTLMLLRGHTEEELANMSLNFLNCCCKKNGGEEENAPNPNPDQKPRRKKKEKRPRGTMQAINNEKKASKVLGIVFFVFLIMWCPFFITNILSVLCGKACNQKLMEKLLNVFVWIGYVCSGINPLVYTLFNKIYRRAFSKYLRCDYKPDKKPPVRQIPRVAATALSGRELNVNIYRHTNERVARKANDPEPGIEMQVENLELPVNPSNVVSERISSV
Kind of test: Displacement of [3H]mesulergine from 5HT2C in Sprague-Dawley rat brain cortex by liquid scintillation counting. The procedure, abridged:
as §1

Test [3] concerns the target T2, 5-hydroxytryptamine receptor 1A (Rattus norvegicus, UniProt P19327).
T2 sequence (P19327 whole entry): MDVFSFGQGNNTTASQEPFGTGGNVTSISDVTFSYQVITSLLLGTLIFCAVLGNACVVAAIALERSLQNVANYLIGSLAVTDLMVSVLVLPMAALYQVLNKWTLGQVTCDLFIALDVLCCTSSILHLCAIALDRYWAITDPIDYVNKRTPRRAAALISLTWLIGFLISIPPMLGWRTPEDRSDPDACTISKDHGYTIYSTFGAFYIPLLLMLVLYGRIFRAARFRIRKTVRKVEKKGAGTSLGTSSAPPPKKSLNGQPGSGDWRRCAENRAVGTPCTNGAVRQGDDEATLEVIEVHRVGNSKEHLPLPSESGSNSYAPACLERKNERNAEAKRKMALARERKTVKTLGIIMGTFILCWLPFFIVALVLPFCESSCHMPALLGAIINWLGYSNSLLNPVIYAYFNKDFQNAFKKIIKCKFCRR
Kind of test: Displacement of [3H]8OH-DPAT from 5HT1A in Sprague-Dawley rat brain cortex by liquid scintillation counting. Summed up:
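Male Sprague–Dawley rat (180–220 g) cerebral cortex membranes, washed and preincubated 10 min at 37 °C, in Tris–HCl pH 7.7 with pargyline, 4 mM CaCl2, 0.1% ascorbate. [3H]-8-OH-DPAT at 0.1 nM final, 30 min at 37 °C, GF/B filtration. Nonspecific binding defined with 5-HT. Six concentrations in triplicate; IC50 converted to Ki by Cheng–Prusoff using Scatchard KD.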

Structures are written as SMILES.

Sequence of 5-hydroxytryptamine receptor 2A (P14842 whole entry): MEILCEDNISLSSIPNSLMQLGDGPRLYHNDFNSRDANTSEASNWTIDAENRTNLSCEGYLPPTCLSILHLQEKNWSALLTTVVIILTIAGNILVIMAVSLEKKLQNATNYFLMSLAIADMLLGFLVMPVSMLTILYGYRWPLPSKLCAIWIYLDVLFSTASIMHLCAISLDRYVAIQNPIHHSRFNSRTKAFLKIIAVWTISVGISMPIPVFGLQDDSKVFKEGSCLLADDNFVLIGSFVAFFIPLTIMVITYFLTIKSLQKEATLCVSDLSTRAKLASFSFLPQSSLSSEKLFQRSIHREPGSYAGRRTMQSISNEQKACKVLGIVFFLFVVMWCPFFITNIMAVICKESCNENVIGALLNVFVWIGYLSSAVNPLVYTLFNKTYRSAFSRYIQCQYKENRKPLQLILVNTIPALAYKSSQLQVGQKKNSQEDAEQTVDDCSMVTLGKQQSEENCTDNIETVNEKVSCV

For `CCOC(=O)c1cc2cc(OCCCN3CCN(c4ccc([N+](=O)[O-])cc4)CC3)ccc2[nH]1`, the Ki was 10 µM in test [1] (read-out: Ki), 0.247 µM in test [2] (read-out: Ki) and “Not Active” in test [3].
For `CCOC(=O)c1cc2cc(OCCCN3CCN(c4cccc(C(F)(F)F)c4)CC3)ccc2[nH]1`, the Ki was 3.61 µM in test [1] (read-out: Ki), “Not Active” in test [2] and 0.0358 µM in test [3] (read-out: Ki).
For the compound `CCOC(=O)c1cc2cc(OCCCN3CCN(c4ccccc4C)CC3)ccc2[nH]1`, the Ki result in test [1] and in test [2] was “Not Active” throughout.
As for `CCOC(=O)c1cc2cc(OCCCN3CCN(c4ccccn4)CC3)ccc2[nH]1`, the Ki in test [1] (read-out: Ki) was 0.344 µM; in test [2] (read-out: Ki) it was 0.104 µM; in test [3] it was “Not Active”.
On to `CCOC(=O)c1cc2cc(OCCCN3CCN(c4ccccc4C#N)CC3)ccc2[nH]1`, for which the Ki result in test [1] and in test [2] was “Not Active” throughout.
Turning to `CCOC(=O)c1cc2cc(OCCCN3CCN(c4ccc(Cl)cc4)CC3)ccc2[nH]1`, the Ki in test [2] (read-out: Ki) is 0.0451 µM; in test [3] (read-out: Ki), 0.014 µM.
As for `CCOC(=O)c1cc2cc(OCCCN3CCN(c4ccc(Cl)c(Cl)c4)CC3)ccc2[nH]1`, the Ki entry was “Not Active” in test [1], 10 µM in test [2] (read-out: Ki) and 10 µM in test [3] (read-out: Ki).
In the case of `CCOC(=O)c1cc2cc(OCCCN3CCN(C(=O)c4ccco4)CC3)ccc2[nH]1`, the Ki in test [1] (read-out: Ki) is 0.452 µM; in test [2] (read-out: Ki) it was 0.309 µM; in test [3], “Not Active”.
As to `CCOC(=O)c1cc2cc(OCCCN3CCN(c4ccccc4Cl)CC3)ccc2[nH]1`, the Ki is 0.537 µM in test [1] (read-out: Ki), 0.0397 µM in test [2] (read-out: Ki) and 10 µM in test [3] (read-out: Ki).

As usually defined, the Ki is the equilibrium dissociation constant of an inhibitor or competing ligand from its target.
